Assay results taken from article PMC368434 (BMC Gastroenterology, 2004).

Legend:
gastric H,K-ATPase = conditions: cited from earlier work; for IC50: read-out: IC50, gastric proton pump activity
[1] = target: pig gastric microsomal H,K-ATPase (Sus scrofa, UniProt P19156); test: H,K-ATPase assay; type: biochemical; conditions: for Attenuation of H,K-ATPase activity: non-physiological concentrations greater than 10^-7 M (up to 1 μM); for Inhibitory activity against H,K-ATPase: physiological concentrations (10^-9–10^-8 M)
Sequence of pig gastric microsomal H,K-ATPase (P19156 2-1034 limits assumed): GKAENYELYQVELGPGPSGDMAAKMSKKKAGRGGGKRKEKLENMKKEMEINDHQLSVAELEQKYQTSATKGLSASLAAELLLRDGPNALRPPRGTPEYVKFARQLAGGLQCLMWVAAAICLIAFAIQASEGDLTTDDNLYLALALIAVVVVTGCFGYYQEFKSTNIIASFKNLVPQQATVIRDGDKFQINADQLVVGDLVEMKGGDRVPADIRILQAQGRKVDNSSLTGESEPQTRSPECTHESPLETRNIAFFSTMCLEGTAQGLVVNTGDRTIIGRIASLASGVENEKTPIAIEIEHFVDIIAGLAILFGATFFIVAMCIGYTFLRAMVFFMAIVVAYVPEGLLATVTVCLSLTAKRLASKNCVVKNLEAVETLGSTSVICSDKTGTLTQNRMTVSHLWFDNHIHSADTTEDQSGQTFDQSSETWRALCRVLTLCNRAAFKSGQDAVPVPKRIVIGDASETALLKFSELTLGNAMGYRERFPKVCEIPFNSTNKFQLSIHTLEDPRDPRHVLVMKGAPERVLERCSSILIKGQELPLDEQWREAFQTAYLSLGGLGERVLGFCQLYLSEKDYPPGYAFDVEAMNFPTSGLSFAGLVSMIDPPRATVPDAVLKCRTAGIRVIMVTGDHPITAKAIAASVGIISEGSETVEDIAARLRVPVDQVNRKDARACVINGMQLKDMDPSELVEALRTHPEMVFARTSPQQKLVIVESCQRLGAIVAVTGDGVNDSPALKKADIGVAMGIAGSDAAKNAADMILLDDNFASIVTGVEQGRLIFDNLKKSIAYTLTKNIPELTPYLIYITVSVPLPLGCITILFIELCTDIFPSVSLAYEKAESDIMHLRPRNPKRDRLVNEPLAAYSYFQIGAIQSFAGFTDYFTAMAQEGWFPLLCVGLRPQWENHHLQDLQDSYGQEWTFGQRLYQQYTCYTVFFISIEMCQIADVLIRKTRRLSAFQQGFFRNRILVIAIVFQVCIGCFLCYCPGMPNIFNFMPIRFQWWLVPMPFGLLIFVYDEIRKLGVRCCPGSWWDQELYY
Sequence of pig gastric microsomal H,K-ATPase (P18434 whole entry partner): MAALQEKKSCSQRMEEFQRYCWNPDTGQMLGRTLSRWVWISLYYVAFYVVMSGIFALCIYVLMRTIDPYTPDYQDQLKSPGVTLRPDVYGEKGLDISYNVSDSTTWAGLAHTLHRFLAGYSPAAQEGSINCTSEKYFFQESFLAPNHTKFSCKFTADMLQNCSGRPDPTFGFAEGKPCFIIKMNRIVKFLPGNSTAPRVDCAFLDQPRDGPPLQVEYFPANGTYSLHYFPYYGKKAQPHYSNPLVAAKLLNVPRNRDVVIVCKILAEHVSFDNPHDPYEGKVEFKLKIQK

[2] = system: rabbit gastric parietal cells; test: Acid accumulation assay; type: cell-based; conditions: up to concentrations of 10^-4 M (data not shown)
cats = conditions: cited from earlier work
[3] = system: IL-8 secretion by human gastric adenocarcinoma (AGS) cells; test: IL-8 secretion by AGS cells; type: cell-based; conditions: 24 h, read-out: IC50, inhibition of baseline IL-8 secretion
How it was run: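 AGS cells in Ham's F-12 with 10% FBS and antibiotics (37°C, 5% CO2), passages 42–56. Seeded at 50,000 cells/100 μl/well and attached 18 hr, then exposed to test compound with or without IL-1β (1 ng/ml) for 24 hr. Medium IL-8 measured by ELISA. Solvent controls included, solvents <1% final. Triplicates, ≥3 experiments; IC50 from three-parameter logistic fit.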

[4] = system: bacteria or mammalian cells; rat bone marrow cells; conditions: cited from earlier work
[5] = 14C-labeled ML 3000, rats; cited from earlier work
guinea-pig ileum = conditions: cited from earlier work
rat = conditions: cited from earlier work
gastric damage = conditions: up to 100 mg/kg/d p.o., rat; cited from earlier work
dogs = conditions: cited from earlier work
rat stomach and blood = conditions: cited from earlier work

For `CCCCC[C@H](O)/C=C/[C@H]1[C@H](O)CC(=O)[C@@H]1C/C=C\CCCC(=O)O` [PGE2, prostaglandin E2], the “Inhibitory effect on pig gastric H,K-ATPase” value (gastric H,K-ATPase; pig, previous study) is given as “no inhibitory effect” and the IC50 [1] is given as 15 µM.
For `CCCCC/C=C\C[C@@H](O)/C=C/C=C/C=C\[C@@H](O)CCCC(=O)O` [LTB4, leukotriene B4], the “Attenuation of H,K-ATPase activity” value [1] was “significant attenuation” and the “Inhibitory activity against H,K-ATPase” value [1] was “neither leukotriene showed any inhibitory activity”.
For `COc1ccc2cc([C@H](C)C(=O)O)ccc2c1` [naproxen], the “Inhibitory effect on microsomal H,K-ATPase activity” value ([1]; concentrations up to 10^-4 M) was “without inhibitory effects”.
In the case of `CS(=O)(=O)Nc1ccc([N+](=O)[O-])cc1OC1CCCCC1` [NS 398], the “Effect on acid accumulation by isolated rabbit parietal cells” value [2] is reported as “no effect” and the “Inhibitory effect on microsomal H,K-ATPase activity” value ([1]; concentrations up to 10^-4 M) is reported as “without inhibitory effects”.
For `Cc1c(OCC(F)(F)F)ccnc1C[S+]([O-])c1nc2ccccc2[nH]1` (centres unmarked) [lansoprazole], the IC50 (gastric H,K-ATPase) is given as 2.1 µM.
Work on `CCCCC/C=C\C/C=C\C/C=C\C/C=C\CCCC(=O)O` [Arachidonic acid] yielded an IC50 [1] of 16.7 µM.
In the case of `COc1ccc2c(c1)c(CC(=O)O)c(C)n2C(=O)c1ccc(Cl)cc1` [indomethacin], the Ki (gastric H,K-ATPase; read-out: Ki, inhibition of gastric H,K-ATPase) is given as 670 µM and the “Inhibitory effect on microsomal H,K-ATPase activity” value ([1]; concentrations up to 10^-4 M) is given as “without inhibitory effects”.
For `COCCCOc1ccnc(C[S+]([O-])c2nc3ccccc3[nH]2)c1C` (centres unmarked) [rabeprazole], the IC50 (gastric H,K-ATPase) is given as 0.072 µM.
In the case of `CCCCC/C=C\C\C=C/C=C/C=C/[C@@H](SC[C@H](N)C(=O)NCC(=O)O)[C@@H](O)CCCC(=O)O` [LTD4, leukotriene D4], the “Attenuation of H,K-ATPase activity” value [1] is reported as “significant attenuation” and the “Inhibitory activity against H,K-ATPase” value [1] is reported as “neither leukotriene showed any inhibitory activity”.
In the case of `CC1(C)Cc2c(-c3ccccc3)c(-c3ccc(Cl)cc3)c(CC(=O)O)n2C1` [ML 3000, [2,2-dimethyl-6-(4-chlorophenyl)-7-phenyl-2,3-dihydro-1H-pyrrolizine-5-yl]-acetic acid], the Neuromuscular function (cats) is listed as “without affect”, the IC50 [3] is listed as 0.46 µM and the “Genotoxicity: gene mutation frequencies in bacteria or mammalian cells, unscheduled DNA synthesis, chromosomal aberrations in rat bone marrow cells” value [4] is listed as “no effects”. For the same molecule, the Distribution and excretion [5] was “enterohepatic circulation and glucuronide conjugation”, the Spasmogenic response (guinea-pig ileum) was “weak spasmogenic response” and the “Gastric damage and peristaltic disturbance” value (rat; animal models) was “neither gastric damage nor peristaltic disturbance”. For the same molecule, the “Rat locomotor activity or hexobarbital-induced sleep” value (rat) was “did not affect”, the “Cardiovascular or respiratory effects” value (rat; rat) was “no cardiovascular or respiratory effects” and the Urine output (rat; rats) was “small transient reduction”. The Gastric damage (gastric damage) was “no gastric damage”, the “Cardiovascular or respiratory effects” value (dogs) was “no cardiovascular or respiratory effects” and the Gastric mucosal injury (rat stomach and blood) was “no gastric mucosal injury”. The “Leukocyte adherence in mesenteric venules” value (rat stomach and blood) was “no effect”, the “Gastric prostaglandin E2 synthesis” value (rat stomach and blood; rat stomach and blood) was “reduces” and the “Inhibition of gastric or blood leukotriene B4 synthesis” value (rat stomach and blood; rat) was “not detected”. The IC50 [1] was 16.4 µM, the “Effect of ML 3000 acidification on H,K-ATPase inhibitory profile” value ([1]; ML 3000 titrated to pHs 2.0 to 7.4 for 30 min, 16.6 μM final concentration) was “no significant effect” and the “Reversibility of H,K-ATPase inhibition” value ([1]; dilution from 100 μM to 3.3 μM) was “reversible”.
In the case of `COC(=O)c1cc2nc([S+]([O-])Cc3ncccc3C)[nH]c2cc1C` (centres unmarked) [picoprazole], the IC50 (gastric H,K-ATPase) is given as 2 µM.
For `CC(=O)Oc1ccccc1C(=O)O` [acetyl salicylic acid], the “Effect on acid accumulation by isolated rabbit parietal cells” value [2] was “no effect” and the “Inhibitory effect on microsomal H,K-ATPase activity” value ([1]; concentrations up to 10^-3 M) was “without inhibitory effects”.
